# Assay results: PubChem BioAssay AID624038 (The Scripps Research Institute Molecular Screening Center, 2012)
# About 1,100 (0.31%) of roughly 360,000 compounds were called active. The list comes from a sample in which actives are over-represented; it also holds similar structures and randomly drawn compounds. A number with no mark means an inactive call.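 Rule for the calls: active = activation above the run cutoff, the mean activation of all test compounds plus 3 SD (cut at about 18% in these data); inactive = the rest.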
# Target: Muscarinic acetylcholine receptor M5 (Homo sapiens) (UniProt P08912)
# Sequence (P08912 whole entry, looked up): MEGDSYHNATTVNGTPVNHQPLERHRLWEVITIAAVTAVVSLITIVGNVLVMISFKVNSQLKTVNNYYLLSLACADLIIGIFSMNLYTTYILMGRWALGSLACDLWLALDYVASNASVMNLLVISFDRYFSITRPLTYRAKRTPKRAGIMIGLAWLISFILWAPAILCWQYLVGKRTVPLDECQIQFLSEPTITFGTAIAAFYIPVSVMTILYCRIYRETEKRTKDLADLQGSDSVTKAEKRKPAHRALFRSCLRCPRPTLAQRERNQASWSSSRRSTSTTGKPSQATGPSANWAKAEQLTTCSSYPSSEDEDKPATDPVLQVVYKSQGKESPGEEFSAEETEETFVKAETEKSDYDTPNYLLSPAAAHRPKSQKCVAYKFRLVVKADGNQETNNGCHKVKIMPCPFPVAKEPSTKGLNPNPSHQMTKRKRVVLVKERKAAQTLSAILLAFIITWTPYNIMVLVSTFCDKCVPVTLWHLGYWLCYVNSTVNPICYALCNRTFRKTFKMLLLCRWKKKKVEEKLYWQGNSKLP
# Assay: CHRM5 PAMs potentiating acetylcholine calcium signal – CHO-K1 cells, Fluo-8 calcium fluorescence, primary screen (AID 624038)
# Details: CHO-K1 hM5, Fluo-8 calcium, ACh EC20 PAM; at 3 µM; active compounds read high; 0% = ACh EC20, 100% = ACh EC100
# Outline: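 Assay system – human M5 receptor in CHO-K1 cells · Read-out – % activation, ACh-normalized · Technique – Fluo-8 calcium fluorescence · Dosing – single-point, 3 µM nominal · Incubation – Fluo-8 loading 80 min at 37 °C plus 30 min room temperature · Repeats – singlicate, one well per test compound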
row,Structure (SMILES),activation
1,CCCCCCCCCCCCN1C(=O)CSC1c1cccnc1 (stereo not drawn),22.7% (active)
2,CN1CCN(S(=O)(=O)c2ccc(Nc3ccc(F)cc3)nc2)CC1,11.7%
3,CC(=O)Nc1ccc(N2C(=O)CCC2=O)cc1C,30.9% (active)
4,O=C(CCN1C(=O)[C@@H]2Cc3ccccc3CN2C1=O)NCCc1ccccc1,-2.71%
5,Cc1ccc(C)c(OCc2cc(C(=O)N3CCN(c4cnccn4)CC3)no2)c1,-8.08%
6,CCN(Cc1ccccc1)S(=O)(=O)c1cc2c3c(c1)CCN3C(=O)CC2,3.77%
7,Cn1ncc2c(Nc3cccc4ccccc34)ncnc21,43.5% (active)
8,CCOC(=O)C1CCCN(C(=O)c2ccc(C)c(F)c2)CC1 (stereo not drawn),0.17%
9,COC(=O)c1ccc(CN2CCC(CO)(Cc3ccc(OC)cc3)CC2)cc1,-13.3%
10,CN(Cc1ccccc1)C(=O)[C@@H]1CCCN1C(=O)[C@@H]1CCCN1C(=O)c1c(F)cccc1F,-3.49%
11,N#Cc1c(-c2ccccc2)c(-c2ccccc2)n[nH]c1=O,20.6% (active)
12,CCOC(=O)C1CCN(Cc2ccc(-c3ccccc3)cc2)CC1,-6.76%
13,COC(=O)c1ccc(C)c(NC(=O)C2CC(=O)N(C3CCCC(C)C3C)C2)c1 (stereo not drawn),0.01%
14,CCOc1ccc(NC(=O)CCC(=O)NNC(=O)NC2CCCCC2)cc1,21.3% (active)
15,CCC(NC(=O)c1ccccc1NC(=O)c1ccccc1)C(=O)NNC(=O)CSc1nc2ccccc2o1 (stereo not drawn),-8.71%
16,CN(C(=O)COC(=O)c1cc(-c2ccco2)nc2ccccc12)C1CCS(=O)(=O)C1 (stereo not drawn),2.3%
17,CC(=O)NC(CC(=O)Nc1nccs1)c1ccccc1 (stereo not drawn),3.53%
18,NC(=O)C1=C[C@@H](c2ccc3c(c2)OCO3)C[C@@H](OCCCCO)O1,-3.38%
19,Cc1ncn(C23CC4CC(CC(O)(C4)C2)C3)n1,19.2% (active)
20,CCCNCc1cc(OCC)c(OCC(=O)Nc2ccccc2)cc1Br,-3.11%

row,Structure (SMILES),activation
1,O=C(COC(=O)/C=C/c1ccc(OC(F)F)cc1)NC1CCCCC1,-3.38%
2,CCOc1ccc(S(=O)(=O)N2CCCC(C(=O)N3CCC(C(N)=O)CC3)C2)cc1Cl (stereo not drawn),5.31%
3,Cc1ccc(C2SCC(=O)N2c2ccccc2)cc1 (stereo not drawn),13.5%
4,CC(=O)Nc1ccc(N2C(=O)C3C4C=CC(CC4)C3C2=O)cc1 (stereo not drawn),3.09%
5,CCOC(=O)c1c(NC(=O)NC(C)(C)C)sc2c1CCN(C)C2,-2.43%
6,Cc1nn(C)c(C)c1Sc1ccccc1N,-3.24%
7,FC(F)(F)c1ccnc(Oc2ccc(C3=NCCS3)cc2)c1,-0.95%
8,Cc1cccc(Nc2nc(-c3ccccc3)cs2)n1,22.1% (active)
9,O=C(c1ccco1)N1CCN(CCOc2ccccc2)CC1,2.94%
10,CCOC(=O)CNC(=O)/C=C/c1c(Cl)cccc1Cl,20.4% (active)
11,COc1ccccc1-n1c(SCC(=O)O)nc2sc3c(c2c1=O)CCC3,1.79%
12,O=C(NCc1ccco1)c1cccc(-c2ccc3nncn3c2)c1,-4.68%
13,Cc1cc(C)cc(NC(=O)N2CCC(NC(=O)c3ccc(F)cc3)CC2)c1,18.7% (active)
14,CCN(C(=O)CSc1nnc(-c2ccncc2)o1)c1ccccc1,-1.49%
15,O=C(NCc1nnc(SCC(=O)N2CCCc3ccccc32)o1)c1ccccc1F,22.5% (active)
16,CCCCCNC(=O)C1C(=O)Nc2ccccc2C(=O)N1C(C)(C)C (stereo not drawn),7.08%
17,CCNc1nc(NCC)nc(N(C)n2cnnc2)n1,1.44%
18,COCCCNCC(=O)Nc1sc(C)c(C)c1C(=O)OC,12.8%
19,COc1ccc(CCNS(=O)(=O)c2ccc(C(=O)NCc3ccco3)cc2)cc1OC,1.67%
20,CCn1c(CNC(=O)c2ccco2)nnc1SCC(=O)Nc1cccc(F)c1,-8.95%

row,Structure (SMILES),activation
1,Cc1ccc(NC(=O)CSc2nnc(CNC(=O)c3ccccc3F)o2)cc1,0.28%
2,CN(C)c1ccc(/C=N/NC(=O)c2ccc(Cn3cc(Br)cn3)o2)cc1,-6.88%
3,CCNC(=O)CC1C(=O)N(c2ccc(F)cc2)C(=O)N1Cc1cccs1 (stereo not drawn),-0.18%
4,CCOC(=O)N1CCC(NC(=O)C(C)n2c3ccccc3c3cnn(C)c(=O)c32)CC1 (stereo not drawn),-5.66%
5,CN(C)CCCN1C(=O)CSC1c1ccc([N+](=O)[O-])cc1 (stereo not drawn),8.84%
6,Cc1ccc(-c2cccc([C@H]3[C@@H]4C=CC[C@@H](C)[C@@H]4C(=O)N3Cc3ccccc3)c2)cc1,-3.69%
7,O=C(NNC(=O)C1CCC1)c1ccccc1,2.72%
8,Oc1c(C(c2ccco2)N2CCC3(CC2)OCCO3)sc2ncnn12 (stereo not drawn),-1.05%
9,O=C(NNS(=O)(=O)c1ccc(Cl)cc1)C1CCN(Cc2ccccc2)CC1,-22.7%
10,CCOc1ccc(NC(=O)CN(C)C(=O)CCSc2ccc(F)cc2)cc1OCC,-1.87%
11,C=CCN1C(=O)c2ccc(C(=O)N3CCC(C(=O)OCC)CC3)cc2C1=O,44.4% (active)
12,C=CCN1C(=O)C(O)(CC(=O)c2ccccn2)c2ccccc21 (stereo not drawn),0.57%
13,Cc1ccc(S(=O)(=O)N(Cc2ccccc2)c2ccccn2)cc1[N+](=O)[O-],-10.1%
14,COc1ccc(NC(=O)C(C)SCc2ccccc2)cc1 (stereo not drawn),3.94%
15,Cc1ccc(Br)c(NS(=O)(=O)c2cccc(C(=O)N3CCNC(=O)C3)c2)c1,-1.57%
16,CCOC1CS(=O)(=O)CC1OCC (stereo not drawn),27.7% (active)
17,CN(CC(=O)Nc1c(Cl)cccc1Cl)C(=O)CNC(=O)C1CCCCC1,7.43%
18,Cc1cc(C)nc(SCc2nnc(SCC(=O)Nc3ncc(C)s3)n2Cc2ccco2)n1,-4.62%
